# NR3A LBD binder – NR3A (human) ligand-binding domain modulation; 340,000 compounds, 2.5% hits; NR3A LBD differential scanning fluorimetry, Tm shift; 0% = protein alone, 100% = glycine-bound protein; Tm shift relative to glycine control, % at 25 µM; AID 1259313;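 active = melting temperature shift of at least 10% of the positive control shift, at one fixed dose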
# JMJD2C inh – inhibitors of human GASC-1 (JMJD2C) demethylase. AID 2099. 330,000 compounds, 0.069% hits. Q9H3R0. GST-JMJD2C(1-420) H3K9me3 demethylation, DELFIA europium. inhibition, % at 2.35 µM;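 active = more than half of a compound's replicate wells show inhibition beyond 50%, single wells judged on their own value; inconclusive = some, but no more than half, of replicates pass 50% inhibition; inactive = no replicate passes 50% inhibition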;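 note: signal counts dimethyl H3K9 product captured on neutravidin plate; 0% = median of DMSO wells and 100% = 0.3 times that DMSO median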
# Target sequence (Q9H3R0 1-420 limits assumed): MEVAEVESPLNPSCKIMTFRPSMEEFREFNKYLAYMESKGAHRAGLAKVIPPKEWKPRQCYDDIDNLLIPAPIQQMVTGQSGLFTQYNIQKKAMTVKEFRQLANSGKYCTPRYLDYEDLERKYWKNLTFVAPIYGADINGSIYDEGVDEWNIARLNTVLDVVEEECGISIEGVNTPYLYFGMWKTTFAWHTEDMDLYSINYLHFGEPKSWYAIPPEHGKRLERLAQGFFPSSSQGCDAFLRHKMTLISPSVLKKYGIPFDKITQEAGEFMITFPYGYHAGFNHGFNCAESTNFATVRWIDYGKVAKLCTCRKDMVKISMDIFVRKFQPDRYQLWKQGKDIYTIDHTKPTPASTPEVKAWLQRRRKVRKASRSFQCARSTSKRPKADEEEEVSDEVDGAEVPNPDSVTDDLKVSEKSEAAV
# Lipid droplet – hepatic lipid droplet formation modulation; inhibition, % at 6.5 µM; AML12 mouse hepatocytes, oleate lipid droplets, BODIPY imaging; AID 1656; 240,000 compounds, 0.4% hits;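 active = lipid droplet intensity inhibited by at least 50%, with more than 500 cells counted; inconclusive = wells with under 300 cells, treated as cytotoxic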
#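 Assay system: AML12 hepatocytes (mouse); Probe or stimulus: oleic acid at 100 µM to induce lipid droplet formation; Dosing: compound at 6.5 µM only; Schedule: compound with oleate, overnight; Detection: fluorescence imaging, 20x objective, two fields per well; Measure: % inhibition of lipid droplet signal.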
# NPR2 activator – GC-B (human) receptor activation | P20594 | HEK293-GC-B cells, CNP EC30, cGMP TR-FRET; 0% at EC30 CNP, 100% saturating CNP | activation, % at 10 µM | 370,000 compounds, 0.11% hits | AID 1920062;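 active = activation at 10 µM reaching about 35% in either raw or pattern-adjusted values, limit read from the data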
# GC-A act – GC-A (human) enzyme activation | P16066 | HEK293 GC-A cells, cGMP TR-FRET, EC30 ANP; 0% at EC30 ANP, 100% saturating ANP | activation, % at 10 µM | 370,000 compounds, 0.14% hits; in the data active = activation above about 40%
# aDG glyco act – increases alpha dystroglycan glycosylation | Pro5-aDG cells, alpha-DG glycosylation AlphaScreen (IIH6); 0% Pro5, 100% B10-LARGE cell signal | activation, % at 10 µM | 360,000 compounds, 0.22% hits | AID 624168;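 active = activation of at least 8% versus controls, or a plate z-score of at least 8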;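 note: Pro5 are CHO cells carrying HIG-tagged alpha-DG that lacks glycosylation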
# The depositor's hits bear a star; ? = inconclusive; nt = no result given. Only some compounds are listed: those with a hit (about 3% of all), similar ones and a draw of the others.
SMILES,NR3A LBD binder,JMJD2C inh,Lipid droplet,NPR2 activator,GC-A act,aDG glyco act
Cc1ccc(-c2cc(C(=O)N/N=C/c3ccc(F)cc3)n[nH]2)o1,31.1*,-9.0,1.7,2.8,-0.1,-0.1
COc1ccc(NC(=O)Cn2nnc(-c3ccccc3NS(=O)(=O)c3ccccc3)n2)cc1,17.4*,11.9,10.5,nt,nt,2.3
CCCCCCCCCS(=O)(=O)N/N=C/c1cccc([N+](=O)[O-])c1,18.1*,3.6,0.4,4.2,0.3,-0.2
O=C(/C=C/c1ccc(O)cc1)c1ccc(O)cc1O,27.7*,2.2,-24.9,-11.1,-0.3,-0.2
COC(=O)c1ccc2c(c1)N(C)S(=O)(=O)c1cnc(SCC(=O)C(C)(C)C)nc1-2,10.9*,-4.4,-3.2,3.3,0.7,-0.2
COc1cc(/C=C2/SC(=O)N(CC(=O)N3CCCC3)C2=O)ccc1Oc1ccc([N+](=O)[O-])cn1,13.0*,-9.5,-13.8,-3.3,-0.6,-0.2
COC(=O)C[C@H]1CC[C@@H]2[C@@H](COc3ccc(NS(=O)(=O)c4ccccc4Cl)cc3C(=O)N2C)O1,nt,nt,nt,-3.9,1.8,nt
Cc1cccc(CN2C(=O)N/C(=C/c3ccc(C)s3)C2=O)c1,-0.2,-107.2,-14.4,-6.1,-6.1,1.3
CCOC(=O)Cn1cc(CN2C(C(=O)OC)CN(Cc3ccc(C)cc3)CCS2(=O)=O)nn1 (stereo not drawn),nt,nt,nt,0.9,4.1,nt
COc1cc(C(=O)Nc2ccc(NC(=O)c3cccc(Cl)c3)nc2)cc(OC)c1OC,27.4*,1.5,3.9,-0.1,-0.9,0.1
COC(=O)[C@]12C[C@H](CC(=O)NCc3cccc(C(F)(F)F)c3)C(=O)N(Cc3cccc4ccccc34)C1=C[C@H](COCc1ccccc1)O[C@@H]2C,nt,nt,nt,-6.0,0.4,nt
CCOC(=O)[C@]12CCCCC/C=C\1N(CCc1ccc(Cl)cc1)C(=O)[C@H]2CC(=O)NCC12CC3CC(CC(C3)C1)C2,nt,nt,nt,-6.8,0.1,nt
Cc1ccc(NC(=S)N/N=C/c2ccc([N+](=O)[O-])s2)cc1,23.1*,-2.6,13.7,-5.0,3.0,-0.4
CC(=O)Nc1ccc(S(=O)(=O)N[C@@H](C)C(=O)N2CCN(c3ccccn3)CC2)cc1,0.4,2.1,nt,3.9,-1.9,-0.2
Cc1nc(Nc2ccc(Cl)c(Cl)c2)sc1C(=O)Nc1ccccc1,31.9*,-13.8,12.8,-2.8,-4.0,6.6
CC1CCN(C(=O)c2ncn3c2C(=O)NC[C@H]3C)CC1,nt,nt,nt,-0.4,-1.1,nt
Cc1cccc(C2=NN(c3ccc(Br)cc3)[C@@H](C(=O)N3CCOC3=O)[C@@H]2c2ccc(Cl)cc2)c1,16.7*,nt,nt,nt,nt,4.0
COC(=O)[C@]1(C#N)CC(=O)N(c2ccccc2)[C@@H]1c1ccccc1,nt,nt,nt,1.8,0.9,nt
O=C(N/N=C/c1ccc(OC(=O)c2ccco2)cc1)c1ccccn1,14.3*,-12.7,-4.5,-2.2,-1.6,-0.2
c1cncc(-c2nc3cc4ccccc4cc3[nH]2)c1,22.3*,-1.2,nt,-1.1,2.4,0.1
CNC[C@@H]1OCc2cnnn2CCCC(=O)N([C@@H](C)CO)C[C@H]1C,nt,nt,nt,1.7,-2.5,nt
O=C(Nc1cccc(C(=O)N2CCOCC2)c1)c1cccnc1,10.5*,1.4,-2.3,0.0,2.9,-0.2
O=C1CCC[C@H]2C[C@H](NCc3ccccc3F)CC[C@]23CCCN13,nt,nt,nt,-4.1,2.6,nt
COc1cccc(/C=N/NC(=O)c2nnn(-c3nonc3N)c2CN(C)c2ccccc2)c1,19.5*,-8.6,-13.5,-0.2,2.9,-0.3
COc1cc2ncnc(Nc3cccc(Cl)c3)c2cc1OC,nt,nt,65.0*,nt,nt,nt
CN1NC(=O)c2ccccc2NC1=S,nt,nt,nt,1.5,4.9,nt
Cc1cc(S(=O)(=O)Nc2ccc(C(=O)N3CC(C)OC(C)C3)cc2)ccc1F (stereo not drawn),0.3,4.9,nt,-1.9,1.0,0.4
Cc1nc(C(=O)N2CCOCC2)sc1C1(C)CC(c2ccccc2)=NO1 (stereo not drawn),14.3*,-8.3,-26.8,-1.4,3.4,-0.3

# Screens: PubChem BioAssay, several laboratories
